What all share (type): functional
The test system of assay [1] is Rattus norvegicus. As to the kind of experiment: Antiallergic activity against passive cutaneous anaphylaxis (PCA) in male Sprague-Dawley rats after 10.0 mg/kg oral administration;p<0.1. The method, boiled down: (§1)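 IgE antiserum raised in male Sprague-Dawley rats (ca. 200 g) by immunization with Ascaris suum extract (2 then 0.2 mg protein), bled 2 weeks after the second dose. Recipients got 0.05 mL diluted antiserum intracutaneously on the back. Blued area (product of two diameters) was read at 30 min.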

The subject of assay [2] is Rattus norvegicus. The experiment in a line: Antiallergic activity against passive cutaneous anaphylaxis (PCA) in male Sprague-Dawley rats after 3.0 mg/kg oral administration;not statistically significant. In short, it runs like this: as §1
Assay [3] has as its system Rattus norvegicus. As to the kind of experiment: Antiallergic activity against passive cutaneous anaphylaxis (PCA) in male Sprague-Dawley rats after 3.0 mg/kg oral administration;p<0.1. The method, boiled down:
as §1

The subject of assay [4] is Rattus norvegicus. The experiment in a line: Inhibition of passive cutaneous anaphylaxis in male Sprague-Dawley rats following 10 mg/kg p.o. administration. As to conditions: route oral. In short, it runs like this: as §1
Assay [5] deals with Rattus norvegicus. The experiment in a line: Antiallergic activity against passive cutaneous anaphylaxis (PCA) in male Sprague-Dawley rats after 3.0 mg/kg oral administration;p<0.1. The method, boiled down:
as §1

In assay [6] the test system is Rattus norvegicus. The experiment in a line: Inhibition of passive cutaneous anaphylaxis in male Sprague-Dawley rats following 1 mg/kg p.o. administration; Not significant. As to conditions: route oral. The method, boiled down:
as §1

The subject of assay [7] is Rattus norvegicus. The experiment in a line: Antiallergic activity against passive cutaneous anaphylaxis (PCA) in male Sprague-Dawley rats after 1.0 mg/kg oral administration;p<0.1. The method, boiled down: as §1
Assay [8] deals with Rattus norvegicus. As to the kind of experiment: Antiallergic activity against passive cutaneous anaphylaxis (PCA) in male Sprague-Dawley rats after 0.3 mg/kg oral administration. In short, it runs like this:
as §1

Assay [9] deals with Rattus norvegicus. The experiment in a line: Antiallergic activity against passive cutaneous anaphylaxis (PCA) in male Sprague-Dawley rats after 3.0 mg/kg oral administration. The method, boiled down:
as §1

Assay [10] relates to Rattus norvegicus. As to the kind of experiment: Antiallergic activity against passive cutaneous anaphylaxis (PCA) in male Sprague-Dawley rats after 0.3 mg/kg oral administration;p<0.1. The method, boiled down: as §1
The subject of assay [11] is Rattus norvegicus. As to the kind of experiment: Inhibition of passive cutaneous anaphylaxis in male Sprague-Dawley rats following 0.3 mg/kg p.o. administration; Not significant. As to conditions: route oral. In short, it runs like this:
as §1

A word on the inhibition in vivo: it is the percentage by which the read-out fell short of the control. A lower inhibition in vivo goes with a weak effect. Compound `Cc1ccc(-c2cc(Cl)cc(C(=O)Nc3nn[nH]n3)n2)cc1C` showed an inhibition in vivo at 10 mg/kg in assay [1] of 58%. Testing at 3 mg/kg in assay [2] gave an inhibition in vivo of 32%.
Regarding `CCCc1cc(C(=O)Nc2nn[nH]n2)nc(-c2ccccc2)c1`, the inhibition in vivo at 3 mg/kg in assay [3] is 22%. In addition, the inhibition in vivo at 10 mg/kg in [4] was 85%.
Compound `Cc1cc(C(=O)Nc2nn[nH]n2)nc(-c2cccc(N)c2)c1` displayed an inhibition in vivo at 3 mg/kg in [5] of 50%. In assay [6], this compound gave an inhibition in vivo at 1 mg/kg of 29%.
For `COc1cc(C(=O)Nc2nn[nH]n2)nc(-c2ccc(OC)c(OC)c2)c1`, the inhibition in vivo at 3 mg/kg in assay [5] is 62%. The compound further registered an inhibition in vivo at 1 mg/kg in [6] of 18%. The same compound yielded an inhibition in vivo at 10 mg/kg in [4] of 51%.
Consider `CCCOc1cc(C(=O)Nc2nn[nH]n2)nc(-c2ccccc2)c1`, for which at 1 mg/kg the inhibition in vivo in [7] was 27%. The compound further showed an inhibition in vivo at 0.3 mg/kg in assay [8] of 0%. Besides, the inhibition in vivo at 3 mg/kg in [9] was 100%.
For `O=C(Nc1nn[nH]n1)c1cccc(-c2ccccc2)n1`, in assay [7], 1 mg/kg produced 36% inhibition in vivo. Further, in [9], 3 mg/kg produced 74% inhibition in vivo. Moreover, in assay [4], testing at 10 mg/kg gave an inhibition in vivo of 81%.
`COc1cc(C(=O)Nc2nn[nH]n2)nc(-c2ccc(N)cc2)c1`: at 0.3 mg/kg the inhibition in vivo in assay [10] was 12%. Also, at 1 mg/kg the inhibition in vivo in assay [7] was 50%.
`Nc1cccc(-c2cccc(C(=O)Nc3nn[nH]n3)n2)c1` had an inhibition in vivo at 10 mg/kg in assay [1] of 57%. Besides, in [9], the inhibition in vivo at 3 mg/kg amounted to 0%.
For the compound `COc1cc(C(=O)Nc2nn[nH]n2)nc(-c2cccc(N)c2)c1`, the inhibition in vivo at 10 mg/kg in assay [1] is 58%. Also, the inhibition in vivo at 1 mg/kg in assay [7] was 27%. In assay [9], this compound returned an inhibition in vivo at 3 mg/kg of 41%.
As to `COc1ccc(-c2cc(C)cc(C(=O)Nc3nn[nH]n3)n2)cc1`, in [1], the inhibition in vivo at 10 mg/kg was 52%. Besides, in [9], testing at 3 mg/kg gave an inhibition in vivo of 43%.
In the case of `CCCCc1ccc(-c2cc(C)cc(C(=O)Nc3nn[nH]n3)n2)cc1`, the inhibition in vivo at 1 mg/kg in assay [7] is 42%. Besides, the inhibition in vivo at 0.3 mg/kg in assay [11] was determined as 17%. For the same compound, the inhibition in vivo at 3 mg/kg in assay [9] worked out at 67%.
Regarding `CCc1ccc(-c2cc(C)cc(C(=O)Nc3nn[nH]n3)n2)cc1`, the inhibition in vivo at 3 mg/kg in assay [3] amounted to 35%. Also, the inhibition in vivo at 10 mg/kg in assay [4] was 100%.
Regarding `COc1cc(C(=O)Nc2nn[nH]n2)nc(-c2ccc(C(C)(C)C)cc2)c1`, the inhibition in vivo at 3 mg/kg in assay [5] is 68%. This compound showed an inhibition in vivo at 1 mg/kg in assay [6] of 29%.
The compound `O=C(Nc1nn[nH]n1)c1cc(Cl)cc(-c2ccc(Cl)cc2)n1` showed an inhibition in vivo at 10 mg/kg in assay [1] of 63%. In [9], this compound displayed an inhibition in vivo at 3 mg/kg of 11%.

(Values after ChEMBL document CHEMBL1122378, “Antiallergic agents. 2. N-(1H-tetrazol-5-yl)-6-phenyl-2-pyridinecarboxamides” (1983).)
